For series [1], the target named is T1, E3 ubiquitin-protein ligase XIAP/Tyrosine-protein kinase JAK1 (Homo sapiens) (UniProt P23458+P98170). The experiment in a line: Protac activity at IAP/JAK1 in human THP1 cells assessed as increase in JAK1 degradation up to 10 uM after 24 hrs by Western blot analysis. In kind it is cell-based. The following applies: THP-1. The method in brief: (§1)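 Unstimulated THP-1 cells were exposed to PROTAC across 0.6–10 µM for 24 h. JAK1/JAK2 levels were read by automated Western blot using antibodies detecting only unphosphorylated JAK. % degradation is relative to basal levels in DMSO-treated cells, as the mean of separate experiments (n ≥ 3). Significance was assessed by one-tailed Student's t-test at each concentration.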
For orientation: Immunoblotting shows a protein as a band on a membrane.

In series [2] the target is T2, E3 ubiquitin-protein ligase XIAP/Tyrosine-protein kinase JAK2 (Homo sapiens) (UniProt O60674+P98170). Nature of the series: Protac activity at IAP/JAK2 in human THP1 cells assessed as increase in JAK2 degradation up to 10 uM after 24 hrs by Western blot analysis relative to control. In kind it is cell-based. The following applies: THP-1. The method in brief:
as §1

The nature of series [3]: Lipophilicity, log D of the compound at pH 7.4 by chromatographic method. In kind it is physicochemical. Conditions: buffer.
In series [4] the target is T1, E3 ubiquitin-protein ligase XIAP/Tyrosine-protein kinase JAK1 (Homo sapiens). The experiment in a line: Protac activity at IAP/JAk1 in human PBMC cells assessed as reduction in IL2-induced IFNgamma production measured after 1 hr. The series is classed as cell-based. The method in brief:
(§2)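 Human PBMCs were given a 1 h compound incubation in the IL-2-stimulated assay, with IFNγ signalling as the cellular potency readout, reported as pIC50.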

For series [5] the target is unchanged. The experiment in a line: Protac activity at IAP/JAK1 in human THP1 cells assessed as increase in JAK1 degradation at 10 uM after 24 hrs by Western blot analysis. The series is classed as cell-based. Conditions: THP-1. In outline: as §1
Series [6] deals with T2, E3 ubiquitin-protein ligase XIAP/Tyrosine-protein kinase JAK2 (Homo sapiens). The experiment in a line: Protac activity at IAP/JAK2 in human THP1 cells assessed as increase in JAK2 degradation at 10 uM after 24 hrs by Western blot analysis relative to control. The series is classed as cell-based. The following applies: THP-1. In outline:
as §1

Series [7] concerns the target T1, E3 ubiquitin-protein ligase XIAP/Tyrosine-protein kinase JAK1 (Homo sapiens). Nature of the series: Protac activity at IAP/JAK1 in human THP1 cells assessed as increase in JAK1 degradation at 5 uM after 24 hrs by Western blot analysis relative to control. The following applies: THP-1. In kind it is cell-based. In outline: as §1
The target in series [8] is T2, E3 ubiquitin-protein ligase XIAP/Tyrosine-protein kinase JAK2 (Homo sapiens). The experiment in a line: Protac activity at IAP/JAK2 in human THP1 cells assessed as increase in JAK2 degradation at 5 uM after 24 hrs by Western blot analysis relative to control. In kind it is cell-based. Conditions: THP-1. The method in brief:
as §1

Series [9] concerns the target T1, E3 ubiquitin-protein ligase XIAP/Tyrosine-protein kinase JAK1 (Homo sapiens). The experiment in a line: Protac activity at IAP/JAK1 in human THP1 cells assessed as increase in JAK1 degradation at 5 uM after 24 hrs in presence of IAP ligand by Western blot analysis. In kind it is cell-based. The following applies: THP-1. The method in brief:
(§3)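 Unstimulated THP-1 cells were co-treated for 24 h with PROTAC and increasing concentrations of free, active IAP ligand. JAK1/JAK2 protein was quantified by automated Western blot against DMSO-treated basal levels, as the mean of n ≥ 3 separate experiments. Significance was assessed by one-tailed t-test.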

Series [10] has as its target T2, E3 ubiquitin-protein ligase XIAP/Tyrosine-protein kinase JAK2 (Homo sapiens). The experiment in a line: Protac activity at IAP/JAK2 in human THP1 cells assessed as increase in JAK2 degradation at 5 uM after 24 hrs in presence of IAP ligand by Western blot analysis. In kind it is cell-based. Conditions: THP-1. The method in brief:
as §3

For series [11] the target is unchanged. Nature of the series: Protac activity at IAP/JAK2 in human THP1 cells assessed as increase in JAK2 ubiquitination by immunoprecipitation assay. In kind it is cell-based. The following applies: THP-1.
The target is the same in series [12]. The experiment in a line: Protac activity at IAP/JAK2 in human THP1 cells assessed as increase in JAK2 degradation in presence of proteasome inhibitor MG132 by immunoprecipitation assay. In kind it is cell-based. The following applies: THP-1.
Series [13] addresses T1, E3 ubiquitin-protein ligase XIAP/Tyrosine-protein kinase JAK1 (Homo sapiens). The experiment in a line: Protac activity at IAP/JAK1 in human THP1 cells assessed as increase in JAK1 degradation in presence of proteasome inhibitor MG132 by immunoprecipitation assay. The series is classed as cell-based. Conditions: THP-1.
The target of another series is JAK3/JAK1 (Homo sapiens, UniProt P23458+P52333). Nature of the series: Inhibition of JAK1/JAK3 in human PBMC cells assessed as reduction in IL2-induced IFNgamma production. The series is classed as cell-based. The method in brief: as §2
The target of series [14] is Tyrosine-protein kinase JAK1 (Homo sapiens, UniProt P23458). The experiment in a line: Inhibition of JAK1 (unknown origin). In outline:
(§4)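 Isolated biochemical JAK enzyme assays. pIC50 values are means of multiple separate experiments (n ≥ 2).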

In series [15] the target is Tyrosine-protein kinase JAK2 (Homo sapiens, UniProt O60674). Nature of the series: Inhibition of JAK2 (unknown origin). The method in brief:
as §4

Series [16] concerns the target T3, Tyrosine-protein kinase JAK3 (Homo sapiens, UniProt P52333).
T3 sequence (P52333 whole entry): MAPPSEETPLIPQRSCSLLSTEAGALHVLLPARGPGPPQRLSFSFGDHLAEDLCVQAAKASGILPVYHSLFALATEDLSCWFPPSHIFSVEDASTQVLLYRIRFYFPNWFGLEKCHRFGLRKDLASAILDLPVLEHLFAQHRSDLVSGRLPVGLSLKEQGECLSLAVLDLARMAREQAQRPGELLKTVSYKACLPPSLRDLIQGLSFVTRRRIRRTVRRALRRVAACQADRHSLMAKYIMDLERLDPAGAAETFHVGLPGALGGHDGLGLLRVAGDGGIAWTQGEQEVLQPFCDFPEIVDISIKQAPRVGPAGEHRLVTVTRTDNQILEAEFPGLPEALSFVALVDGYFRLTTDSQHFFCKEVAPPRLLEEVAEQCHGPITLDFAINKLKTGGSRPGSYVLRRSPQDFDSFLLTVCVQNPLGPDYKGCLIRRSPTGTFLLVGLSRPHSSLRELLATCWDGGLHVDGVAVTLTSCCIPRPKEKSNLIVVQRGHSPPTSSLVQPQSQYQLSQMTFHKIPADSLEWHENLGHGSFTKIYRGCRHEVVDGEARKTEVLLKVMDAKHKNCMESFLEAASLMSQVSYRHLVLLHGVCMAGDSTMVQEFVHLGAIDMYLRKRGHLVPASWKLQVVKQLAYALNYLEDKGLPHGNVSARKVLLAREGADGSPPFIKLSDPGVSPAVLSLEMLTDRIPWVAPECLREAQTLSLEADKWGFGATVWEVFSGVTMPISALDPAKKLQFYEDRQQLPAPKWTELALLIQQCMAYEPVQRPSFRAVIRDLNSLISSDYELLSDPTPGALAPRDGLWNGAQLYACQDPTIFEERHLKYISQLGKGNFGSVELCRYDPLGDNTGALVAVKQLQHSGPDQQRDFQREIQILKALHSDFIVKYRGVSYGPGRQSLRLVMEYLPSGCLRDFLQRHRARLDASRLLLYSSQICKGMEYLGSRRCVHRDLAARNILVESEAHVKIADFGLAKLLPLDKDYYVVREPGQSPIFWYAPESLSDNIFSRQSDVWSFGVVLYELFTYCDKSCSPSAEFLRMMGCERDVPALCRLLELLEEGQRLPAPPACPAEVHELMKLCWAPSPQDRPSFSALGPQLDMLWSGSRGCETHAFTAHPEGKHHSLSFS
Nature of the series: Inhibition of JAK3 (unknown origin). The method in brief: as §4

The species entered for series [17] is Homo sapiens. The experiment in a line: Selectivity ratio, difference between pIC50 for JAK1 (unknown origin) to pIC50 for inhibition of JAK1/JAK3 in human PBMC cells assessed as reduction in IL2-induced IFNgamma production. In kind it is cell-based. In outline:
(§5)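 Permeability surrogate calculated as drop-off = 10^(biochemical JAK1 or JAK3 pIC50 − IL2 PBMC pIC50). The cellular step used a 1 h incubation.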

The species named for series [18] is Homo sapiens. The experiment in a line: Selectivity ratio, difference between pIC50 for JAK3 (unknown origin) to pIC50 for inhibition of JAK1/JAK3 in human PBMC cells assessed as reduction in IL2-induced IFNgamma production. The series is classed as cell-based. In outline: as §5

Nine molecules from ChEMBL document CHEMBL4627263, “Hi-JAK-ing the ubiquitin system: The design and physicochemical optimisation of JAK PROTACs” (Bioorg Med Chem, 2020) can be followed below.

One may read the chromatographic logD as a lipophilicity value derived from retention on a column. Broadly, the IC50 is the point on the concentration scale where inhibition reaches its midpoint.

Activity calls are given as the source filed them. The rule behind the calls is not given here.

T1 sequence (P23458 whole entry, looked up): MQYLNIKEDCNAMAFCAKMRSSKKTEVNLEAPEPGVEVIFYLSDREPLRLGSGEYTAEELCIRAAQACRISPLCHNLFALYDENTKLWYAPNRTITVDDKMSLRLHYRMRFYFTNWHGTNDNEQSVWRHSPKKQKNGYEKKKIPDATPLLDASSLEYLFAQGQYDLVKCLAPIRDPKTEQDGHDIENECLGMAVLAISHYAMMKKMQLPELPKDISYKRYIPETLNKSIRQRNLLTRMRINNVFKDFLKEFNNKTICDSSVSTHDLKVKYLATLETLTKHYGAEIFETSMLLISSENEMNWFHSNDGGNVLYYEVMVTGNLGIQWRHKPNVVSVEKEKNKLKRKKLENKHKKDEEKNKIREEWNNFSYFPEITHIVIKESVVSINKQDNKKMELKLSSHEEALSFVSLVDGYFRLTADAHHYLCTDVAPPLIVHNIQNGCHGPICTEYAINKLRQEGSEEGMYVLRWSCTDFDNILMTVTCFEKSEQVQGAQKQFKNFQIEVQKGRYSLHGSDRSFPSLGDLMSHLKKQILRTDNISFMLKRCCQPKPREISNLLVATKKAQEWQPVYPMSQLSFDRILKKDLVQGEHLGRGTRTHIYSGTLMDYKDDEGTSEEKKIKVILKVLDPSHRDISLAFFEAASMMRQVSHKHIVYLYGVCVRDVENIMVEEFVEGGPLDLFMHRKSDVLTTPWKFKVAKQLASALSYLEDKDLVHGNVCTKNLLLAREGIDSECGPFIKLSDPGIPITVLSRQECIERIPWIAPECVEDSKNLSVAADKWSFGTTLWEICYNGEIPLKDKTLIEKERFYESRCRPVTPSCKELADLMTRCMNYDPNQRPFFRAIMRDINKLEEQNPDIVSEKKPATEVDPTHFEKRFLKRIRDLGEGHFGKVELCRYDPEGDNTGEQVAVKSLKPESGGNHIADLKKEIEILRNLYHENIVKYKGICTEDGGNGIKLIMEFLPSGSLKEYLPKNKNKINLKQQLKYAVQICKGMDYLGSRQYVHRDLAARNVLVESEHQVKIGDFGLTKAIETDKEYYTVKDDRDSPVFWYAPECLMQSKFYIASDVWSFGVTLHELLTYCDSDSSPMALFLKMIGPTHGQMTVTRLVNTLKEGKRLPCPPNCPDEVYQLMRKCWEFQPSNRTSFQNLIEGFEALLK
T1 sequence (P98170 whole entry, looked up): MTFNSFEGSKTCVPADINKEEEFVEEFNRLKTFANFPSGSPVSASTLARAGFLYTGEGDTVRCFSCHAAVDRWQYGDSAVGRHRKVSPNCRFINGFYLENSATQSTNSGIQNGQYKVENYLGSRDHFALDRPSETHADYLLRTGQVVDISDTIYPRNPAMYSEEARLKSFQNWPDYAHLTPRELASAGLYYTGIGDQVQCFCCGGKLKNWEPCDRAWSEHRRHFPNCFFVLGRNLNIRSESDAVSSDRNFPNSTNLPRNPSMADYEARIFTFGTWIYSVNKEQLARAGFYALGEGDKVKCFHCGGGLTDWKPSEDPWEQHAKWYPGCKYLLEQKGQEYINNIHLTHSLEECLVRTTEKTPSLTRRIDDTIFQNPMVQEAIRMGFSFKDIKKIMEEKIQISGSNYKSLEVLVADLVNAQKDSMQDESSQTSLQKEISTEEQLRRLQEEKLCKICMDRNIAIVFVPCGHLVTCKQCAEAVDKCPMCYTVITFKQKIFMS
T2 sequence (O60674 whole entry, looked up): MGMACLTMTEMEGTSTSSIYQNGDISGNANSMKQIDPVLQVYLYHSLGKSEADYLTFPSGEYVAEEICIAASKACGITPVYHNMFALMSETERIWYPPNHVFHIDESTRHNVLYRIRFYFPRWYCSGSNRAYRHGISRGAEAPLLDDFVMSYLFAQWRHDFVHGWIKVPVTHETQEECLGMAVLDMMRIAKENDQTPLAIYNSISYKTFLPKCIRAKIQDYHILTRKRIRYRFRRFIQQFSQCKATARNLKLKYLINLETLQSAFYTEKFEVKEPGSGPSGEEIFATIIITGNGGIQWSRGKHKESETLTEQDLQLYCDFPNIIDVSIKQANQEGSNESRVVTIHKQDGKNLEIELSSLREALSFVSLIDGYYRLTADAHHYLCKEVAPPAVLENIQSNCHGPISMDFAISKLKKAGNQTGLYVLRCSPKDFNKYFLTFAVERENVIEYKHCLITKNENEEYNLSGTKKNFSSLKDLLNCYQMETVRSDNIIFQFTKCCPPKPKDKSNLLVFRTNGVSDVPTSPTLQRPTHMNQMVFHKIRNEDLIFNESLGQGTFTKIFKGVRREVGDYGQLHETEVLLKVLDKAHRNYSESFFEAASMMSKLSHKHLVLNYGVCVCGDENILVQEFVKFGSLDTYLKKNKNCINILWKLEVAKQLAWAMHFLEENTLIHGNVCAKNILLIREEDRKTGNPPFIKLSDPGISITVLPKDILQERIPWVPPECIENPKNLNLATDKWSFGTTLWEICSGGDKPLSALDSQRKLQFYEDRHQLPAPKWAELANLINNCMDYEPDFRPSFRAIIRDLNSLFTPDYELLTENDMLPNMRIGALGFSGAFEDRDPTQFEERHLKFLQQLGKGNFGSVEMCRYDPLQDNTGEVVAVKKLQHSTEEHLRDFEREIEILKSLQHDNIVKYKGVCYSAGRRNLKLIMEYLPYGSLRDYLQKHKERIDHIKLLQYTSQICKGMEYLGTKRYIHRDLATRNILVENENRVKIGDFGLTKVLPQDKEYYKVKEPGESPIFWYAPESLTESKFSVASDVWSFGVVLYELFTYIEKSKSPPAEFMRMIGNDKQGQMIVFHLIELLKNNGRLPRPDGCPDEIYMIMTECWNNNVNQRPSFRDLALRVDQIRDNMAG
T2 sequence (P98170 whole entry, looked up): as the sequence (P98170 whole entry, looked up) above
Sequence of Tyrosine-protein kinase JAK1 (P23458 whole entry): as the sequence (P23458 whole entry, looked up) above
Sequence of Tyrosine-protein kinase JAK2 (O60674 whole entry): as the sequence (O60674 whole entry, looked up) above
Sequence of JAK3/JAK1 (P23458 whole entry, one chain of several): as the sequence (P23458 whole entry, looked up) above

Turning to `CN[C@@H](C)C(=O)N[C@H](C(=O)N1C[C@@H](NC(=O)CCCCCCCCCOc2cc(F)cc(CNc3nc(Nc4cnn(C)c4)ncc3Cl)c2F)C[C@H]1C(=O)N[C@@H]1CCCc2ccccc21)C1CCCCC1`, the outcome in [1] was Active. Also, the Activity in series [2] was less than 35%. This molecule showed a chromatographic logD in series [3] of 5 to 8. For the same molecule, the result in series [4], in series [5] and in [6] was inactive.
Turning to `CN[C@@H](C)C(=O)N[C@H](C(=O)N1C[C@@H](NC(=O)CCCCCCCCCN2CCN(CCCOc3ccc(-c4cnc5cccc(-c6cc(F)c(CN7CCS(=O)(=O)CC7)c(F)c6)c5n4)cc3OC)CC2)C[C@H]1C(=O)N[C@@H]1CCCc2ccccc21)C1CCCCC1`, the result in series [1] and in series [11] was Active. In addition, the Activity is less than 35% in [2], 48% in series [7] and 65% in series [8]. In addition, the result in [9], in series [10], in series [4], in series [12] and in [13] was inactive. In series [3], this molecule showed a chromatographic logD of 5 to 8.
Regarding `CN[C@@H](C)C(=O)N[C@H](C(=O)N1C[C@@H](NC(=O)COCCOCCOCCOCCOc2cc(F)cc(CNc3nc(Nc4cnn(C)c4)ncc3Cl)c2F)C[C@H]1C(=O)N[C@@H]1CCCc2ccccc21)C1CCCCC1`, the result in [1] was Active. Besides, the Activity in series [2] is less than 35%. The same molecule yielded a chromatographic logD in series [3] of 5 to 8. For the same molecule, the outcome in series [4] was inactive.
In the same order, the values of `CN[C@@H](C)C(=O)N[C@H](C(=O)N1C[C@@H](NC(=O)COCCOCCOCCOCCN2CCN(CCCOc3ccc(-c4cnc5cccc(-c6cc(F)c(CN7CCS(=O)(=O)CC7)c(F)c6)c5n4)cc3OC)CC2)C[C@H]1C(=O)N[C@@H]1CCCc2ccccc21)C1CCCCC1` are “Active”, less than 35%, 5 to 8 and “inactive”.
On to `CN[C@@H](C)C(=O)N[C@H](C(=O)N1C[C@@H](NC(=O)COCCOCCOCCOCCn2cc(Nc3ncc(Cl)c(NCc4cc(F)ccc4F)n3)cn2)C[C@H]1C(=O)N[C@@H]1CCCc2ccccc21)C1CCCCC1`, for which, in series [1], the outcome was Active. The Activity in series [2] was less than 35%. Further, in series [3], the chromatographic logD fell in the range of 5 to 8. Besides, the outcome in series [4] was inactive.
In the same order, the values of `CN[C@@H](C)C(=O)N[C@H](C(=O)N1C[C@@H](NC(=O)CCCCCCCCCn2cc(Nc3ncc(Cl)c(NCc4cc(F)ccc4F)n3)cn2)C[C@H]1C(=O)N[C@@H]1CCCc2ccccc21)C1CCCCC1` are “Active”, less than 35%, 5 to 8 and “inactive”.
In the case of `OCCn1cc(Nc2ncc(Cl)c(NCc3cc(F)ccc3F)n2)cn1`, the IC50 on JAK3/JAK1 is 7.94 nM; in [14], less than 0.158 nM; in [15] it was 0.316 nM; in series [16], 1 nM. The results for the Selectivity ratio in the series filed under Homo sapiens [17] and in the series listed under Homo sapiens [18] were greater than 50 and 8, respectively. Besides, the chromatographic logD in [3] came to 3.5.
As to `COc1cc(-c2cnc3cccc(-c4cc(F)c(CN5CCS(=O)(=O)CC5)c(F)c4)c3n2)ccc1OCCCN1CCOCC1`, the IC50 was 316 nM at JAK3/JAK1, 7.94 nM in [14], 0.251 nM in series [15] and 7.94 nM in [16]. The result in series [7], in series [8], in series [9] and in series [10] was inactive. Also, the Selectivity ratio in the series listed under Homo sapiens [17] and in the series filed under Homo sapiens [18] was 40 in each case. For the same molecule, in series [3], the chromatographic logD was found to be 6.
`CN[C@H](C)C(=O)N[C@@H](C(=O)N1C[C@H](NC(=O)CCCCCCCCCN2CCN(CCCOc3ccc(-c4cnc5cccc(-c6cc(F)c(CN7CCS(=O)(=O)CC7)c(F)c6)c5n4)cc3OC)CC2)C[C@@H]1C(=O)N[C@H]1CCCc2ccccc21)C1CCCCC1`: the outcome in series [7] and in series [8] was inactive.
